Shown are actives, neighbours in structure and some others; about 2.6% of the full set was active somewhere.
ASAP1 GAP inh: inhibitors of human ASAP1 ArfGAP activity | Q9ULH1 | ASAP1-stimulated ARF1 GTP hydrolysis, GDP FP detection | inhibition, % at 16.5 µM | hit rate 0.19% among 360,000 | AID 624377; in the data active means inhibition above about 25%;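 further: 0% = vehicle with enzyme and substrate and 100% = no enzyme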
Target sequence (Q9ULH1 325-724 limits assumed): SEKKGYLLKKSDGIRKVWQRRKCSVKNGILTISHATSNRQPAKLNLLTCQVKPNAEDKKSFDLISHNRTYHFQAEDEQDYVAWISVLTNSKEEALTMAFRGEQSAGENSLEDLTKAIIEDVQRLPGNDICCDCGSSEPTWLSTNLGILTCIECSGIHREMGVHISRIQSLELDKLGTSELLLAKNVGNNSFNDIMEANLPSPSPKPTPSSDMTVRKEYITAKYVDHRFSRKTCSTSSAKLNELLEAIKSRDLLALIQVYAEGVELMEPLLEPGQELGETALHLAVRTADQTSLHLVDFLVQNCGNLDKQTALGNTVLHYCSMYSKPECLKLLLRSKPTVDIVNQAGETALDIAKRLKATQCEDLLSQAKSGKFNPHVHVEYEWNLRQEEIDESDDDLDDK
esBAF inh: blocks esBAF chromatin remodeling in mouse ES cells; AID 602393; Bmi1-luciferase knock-in reporter, 24 h; 100% = twice the neutral-well signal; reporter increase, % at 12.5 µM; hit rate 2% among 350,000; in the data active means activation above about 40%;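 further: 0% = median of the plate's neutral control wells and 100% = double that signal; a rise in the Bmi1 reporter signal indicates esBAF inhibition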
SMARCA2 act: SMARCA2 function activation, primary screen. AID 652017. activation, % at 9.1 µM. MG213 cells, MMTV-luciferase reporter, dexamethasone, overnight. hit rate 1% among 370,000; in the data active means activation above about 7.8%;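 further: 0% = vehicle wells and 100% = reference activator wells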
ARFGAP1 inh: inhibitors of rat ARFGAP1 | Q62848 | Arfgap1-stimulated ARF1 GTP hydrolysis, GDP FP detection | inhibition, % at 16.5 µM | AID 651572 | hit rate 0.26% among 360,000;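 active means inhibition above a per-plate limit, mean inhibition of low control wells plus 3 SD, cut at about 25% in these data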;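 further: 0% = DMSO wells with enzyme and 100% = wells lacking Arfgap1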
Target sequence (Q62848 1-136 limits assumed): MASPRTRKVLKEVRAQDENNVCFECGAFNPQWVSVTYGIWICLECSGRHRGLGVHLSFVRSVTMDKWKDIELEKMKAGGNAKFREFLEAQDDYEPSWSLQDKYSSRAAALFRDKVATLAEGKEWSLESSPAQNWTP
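Material: rat Arfgap1 GAP domain (His6, aa 1-136), purified enzyme. Also added: human ARF1(Δ1-17)-GTP substrate. Compound dosing: 16.5 µM single point, 1.26% DMSO. Timing: enzyme reaction 120 min at 25 °C after 20 min preincubation. Signal: GDP detection by fluorescence polarization. Read-out basis: percent inhibition of GAP-stimulated GDP formation, scaled between DMSO and no-Arfgap1 medians.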
ASAP1 GAP conf: ASAP1 inhibition confirmed | ASAP1-stimulated Arf1 GTPase, GDP fluorescence polarization | inhibition, % at 16.5 µM | shares compounds with ASAP1 GAP inh | hit rate 37% among 620;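 active means mean inhibition over triplicates exceeds the hit threshold derived for the earlier primary screening run, cut at about 25% in these data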
Numbers without * were called inactive; ? = inconclusive; . = not tested or not shown.

SMILES | ASAP1 GAP inh | esBAF inh | SMARCA2 act | ARFGAP1 inh | ASAP1 GAP conf
O=C(Nc1ccc(Br)cc1Cl)c1ccc2c(=O)n3c(nc2c1)CCC3 | -3 | . | 0 | -3 | .
O=c1c(=Nc2ccccc2O)c(=O)c2ccccc12 | 28* | . | 0 | 9 | 8
CCO[C@H]1OC(C(=O)Nc2ccccc2)=C[C@@H](c2csc3ccccc23)[C@@H]1CCCO | 25* | 2 | 1 | 16 | 19
C[C@@H]1CN([C@@H](C)CO)C(=O)Cc2cc(NC(=O)c3ccncc3)ccc2O[C@H]1CN(C)Cc1ccc(Oc2ccccc2)cc1 | . | 0 | . | . | .
CC(=O)Oc1ccc2ccccc2c1C(NC(=O)Cc1ccccc1)c1ccc(Cl)cc1 (stereo not drawn) | 140* | -3 | -6 | 2 | 6
O=C(CSc1nc2ccc(Nc3nc(N4CCOCC4)nc(N4CCOCC4)n3)cc2s1)N1CCOCC1 | 25* | . | -1 | 12 | 45*
CCCOc1cc2c(C#N)c(N3CCCC3)nc(N)c2c(N)n1 | 36* | 9 | 0 | 7 | 17
COc1ccc(NC(=O)N(C)C[C@@H]2Oc3c(NS(=O)(=O)c4ccccc4)cccc3C(=O)N([C@@H](C)CO)C[C@@H]2C)cc1 | . | 3 | . | . | .
Cc1cc([N+](=O)[O-])c(C)cc1-c1ccc(/C=N/NC(=O)c2cccnc2)o1 | 25* | . | -2 | -3 | 21
CCNC(=O)c1ccc(CSc2nc3ccccc3s2)cc1 | 27* | . | 0 | 12 | 8
O=[N+]([O-])c1cccc(-c2cc(-c3cc(Br)ccc3O)[nH]n2)c1 | 25* | 4 | -5 | 21 | 17
O=C1Cc2ccccc2C(=O)N1CCc1ccccc1 | 33* | 7 | 0 | 13 | 15
COc1ccc(NC(=O)Nc2cccc3c2O[C@H](CN(C)C(=O)Nc2c(C)noc2C)[C@@H](C)CN([C@@H](C)CO)C3=O)cc1 | . | 6 | . | . | .
C[C@@H]1CN([C@@H](C)CO)C(=O)c2cccc(NS(=O)(=O)c3ccc(F)cc3)c2O[C@H]1CN(C)C | . | 0 | . | . | .
Cc1noc(C)c1S(=O)(=O)N(C)C[C@H]1Oc2ccc(NC(=O)C3CCCCC3)cc2CC(=O)N([C@@H](C)CO)C[C@H]1C | . | -3 | . | . | .
Cc1ccc(N(CC(=O)NCc2ccc3c(c2)OCO3)C(=O)c2csnn2)cc1 | 9 | 7 | -1 | -10 | .
CCOC(=O)Nc1ccc2c(c1)C(=NNC(N)=S)c1ccccc1-2 | 27* | -35 | 3 | 8 | 11
NC(=S)NN=C1c2cc(OCCN3CCOCC3)ccc2-c2ccc(OCCN3CCOCC3)cc21 | 25* | . | -2 | 5 | 22
C[C@@H]1CCCCO[C@@H](CN(C)C(=O)Cc2ccccc2)[C@@H](C)CN([C@H](C)CO)C(=O)c2cc(NC(=O)CCCN(C)C)ccc2O1 | . | -3 | . | . | .
CC(C)N(C(=O)Nc1ccc2nsnc2c1)C(C)C | 41* | . | -6 | 20 | 7
CC1CCc2c(sc(NC(=O)c3ccco3)c2C(=O)O)C1 (stereo not drawn) | 27* | 3 | -4 | -2 | -2
O=[N+]([O-])c1ccc(OCCOc2ccccc2/C=N/n2cnnc2)cc1 | 37* | 5 | 2 | -2 | 46*
CC(C)OC(=O)N(C)C[C@@H]1OCc2ccccc2-c2ccccc2C(=O)N([C@@H](C)CO)C[C@@H]1C | . | -11 | . | . | .
COc1ccccc1CN1[C@H](CO)[C@@H]2c3ccccc3N(C(=O)C3CCC3)C[C@@H]21 | . | 1 | . | . | .
C[C@H](O)[C@@H]1C(=O)N2CCc3c([nH]c4c(-c5ccc6c(c5)OCO6)cccc34)[C@@H]2C[C@@H]1N(C)C(=O)Nc1ccccc1 | 29* | . | 1 | -3 | 20
SMILES | ASAP1 GAP inh | esBAF inh | SMARCA2 act | ARFGAP1 inh | ASAP1 GAP conf
CCOc1ccc2[nH]c(C(=O)N/N=C/c3ccccc3OC)cc2c1 | 30* | -2 | 1 | 10 | 28*
CC(C)NC(=O)Nc1ccc2c(c1)C(=O)N([C@@H](C)CO)C[C@@H](C)[C@H](CN(C)C(=O)Nc1ccc3c(c1)OCO3)OCCCC[C@@H](C)O2 | . | 1 | . | . | .
O=C(N/N=C/c1cccnc1)c1cc2c(ccc3ccccc32)o1 | 28* | -15 | -2 | 25 | 55*
CO[C@@H]1CN(C)C(=O)c2cc(NC(=O)c3cc(C)on3)ccc2OC[C@@H](C)N(C(=O)C2CC2)C[C@H]1C | . | -7 | . | . | .
O=C(c1n[nH]c(=O)c2ccccc12)N1CCN(S(=O)(=O)c2ccccc2Cl)CC1 | 25* | 0 | 2 | -1 | 1
Cc1ccc2nc(-c3ccc(SCC(=O)O)nc3)[nH]c2c1 | 4 | -7 | -4 | 17 | .
COc1ccc(S(=O)(=O)N[C@@H]2CC[C@H](CCn3cc(-c4ccccc4F)nn3)O[C@@H]2CO)cc1 | . | 7 | . | . | .
COCC#Cc1cnc2c(c1)C(=O)N([C@H](C)CO)C[C@@H](C)[C@@H](CN(C)S(C)(=O)=O)O2 | . | 2 | . | . | .
CC(=O)N(C)c1ccc(NC(=O)Nc2ccc(C)c(C)c2)cc1 | 27* | . | 2 | 0 | 6
CC1CC(C)CN(C(=O)c2cccc(N3C(=O)c4ccccc4C3=O)c2)C1 (stereo not drawn) | 25* | -4 | -4 | -6 | 8
C[C@@H](C(=O)O)[C@H]1C[C@]1(C)[C@H](NC(=O)OCc1ccccc1)c1ccccc1 | 26* | -3 | -2 | -3 | 0
C[C@H]1CCCCO[C@H](CN(C)C)[C@@H](C)CN([C@@H](C)CO)C(=O)c2cc(NS(=O)(=O)c3ccccc3)ccc2O1 | . | -6 | . | . | .
CO[C@H]1CN(C)C(=O)c2ccc(NC(=O)C3CC3)cc2OC[C@@H](C)N(C(=O)C2CCOCC2)C[C@@H]1C | . | -4 | . | . | .
O=C1NC(Cc2c[nH]c3ccccc23)C(=O)N1Cc1ccc(CN2C(=O)NC(Cc3c[nH]c4ccccc34)C2=O)cc1 (stereo not drawn) | 29* | 5 | -1 | 8 | 13
CCNC(=O)/C(C#N)=C/c1c(N2CC(C)OC(C)C2)nc2ccccn2c1=O (stereo not drawn) | 49* | . | -5 | -6 | 1
O=C(C[C@H]1CC[C@@H](NC(=O)CN2CCOCC2)[C@@H](CO)O1)NCCc1ccccc1 | . | -1 | . | . | .
C[C@H](CO)N1C[C@H](C)[C@H](CN(C)S(=O)(=O)c2cccs2)Oc2ccc(NC(=O)Cc3cn(C)c4ccccc34)cc2CC1=O | . | 5 | . | . | .
C[C@@H]1CC2=C(C(=O)OC(C)(C)O2)[C@H](c2ccc(Cl)cc2)O1 | 26* | . | 0 | 9 | -2
CC(C)CC#Cc1cnc2c(c1)C(=O)N([C@H](C)CO)C[C@H](C)[C@@H](CN(C)C(=O)c1ccccc1F)O2 | . | 1 | . | . | .
CCOC(=O)c1c(C)[nH]c(C=Nc2ccc(OC)cc2)c1O | 2 | ? | -1 | -3 | .
COc1ccccc1-c1cc2nc(NCCOc3ccccc3)ccn2n1 | 1 | 4 | -2 | 2 | .
CC[n+]1c(/C=C/C=C/N(C(C)=O)c2ccccc2)sc2ccccc21 | 45* | 5 | 2 | 23 | 44*
CCOC(=O)C(C)(C)N(Cc1cccc(C)c1)S(=O)(=O)c1ccc(Cl)c([N+](=O)[O-])c1 | -7 | . | 2 | 11 | .
CC(C)CC#Cc1ccc2c(c1)O[C@@H](CN(C)S(C)(=O)=O)[C@@H](C)CN([C@@H](C)CO)S2(=O)=O | . | 10 | . | . | .
